Each structure is given as a SMILES string. ≈ marks a conversion by molar mass, not a printed value.

One experiment relates to Aspergillus niger. As to the kind of experiment: Antifungal activity against Aspergillus niger PTCC 5012 after 72 hrs by agar dilution method. The experiment is classed as functional. The gist of the method: (§1)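 Agar dilution on Sabouraud Dextrose Agar. Plates prepared in triplicate and incubated at 30 °C: yeasts about 24–48 h, moulds about 72 h, dermatophytes about 168 h. MIC taken as the lowest concentration with no growth, in µg/mL. Footnote states duplicate determinations.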

The next experiment relates to Saccharomyces cerevisiae. As to the kind of experiment: Antifungal activity against Saccharomyces cerevisiae PTCC 5177 after 24 to 48 hrs by agar dilution method. The experiment is classed as functional. The gist of the method: as §1
The next experiment deals with Microsporum. Nature of the experiment: Antifungal activity against Microsporum gypseum PTCC 5070 after 168 hrs by agar dilution method. It is filed as functional. The gist of the method: as §1
A further experiment relates to Candida albicans. As to the kind of experiment: Antifungal activity against Candida albicans PTCC 5027 after 24 to 48 hrs by agar dilution method. The experiment is classed as functional. The gist of the method:
as §1

Experiment [1] in a line: Cytotoxicity against mouse NIH/3T3 cells after 72 hrs by MTT colorimetric assay. The experiment is classed as cell-based. The settings on record: NIH3T3, 72 h. The method in brief:
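NIH/3T3 cells in exponential growth were trypsinized and seeded at 5 × 10^4 cells/mL in complete medium. Serial dilutions were added, each in triplicate, with untreated cells as the viability control. After 72 h incubation, MTT (5 mg/mL solution) was added for 1 h. Medium was replaced with DMSO and absorbance read at 492 nm. IC50 was taken from dose-response curves against control; mean ± SD of triplicates.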

For `O=C(Cn1ccnc1)c1ccc(Cl)cc1O`, the MIC is 64 µg/mL (≈ 270 µM) in the experiment with Aspergillus niger, 0.25 µg/mL (≈ 1.06 µM) with Saccharomyces cerevisiae, 32 µg/mL (≈ 135 µM) against Microsporum and 64 µg/mL (≈ 270 µM) against Candida albicans.

For the compound `COc1ccc(C(=O)Cn2ccnc2)c(O)c1`, the IC50 in experiment [1] stood at 221 µg/mL (≈ 952 µM). Besides, the MIC was 16 µg/mL (≈ 68.9 µM) with Aspergillus niger, 0.25 µg/mL (≈ 1.08 µM) in the experiment with Saccharomyces cerevisiae, 8 µg/mL (≈ 34.4 µM) with Microsporum and 8 µg/mL (≈ 34.4 µM) in the experiment with Candida albicans.

With `O=C(Cn1cncn1)c1ccccc1O`, the MIC turned out to be 32 µg/mL (≈ 157 µM) against Aspergillus niger, 64 µg/mL (≈ 315 µM) in the experiment on Saccharomyces cerevisiae, 64 µg/mL (≈ 315 µM) against Microsporum and 64 µg/mL (≈ 315 µM) against Candida albicans.

With `O=C(Cn1cncn1)c1ccc(Cl)cc1O`, the MIC in the experiment with Aspergillus niger came out at 16 µg/mL (≈ 67.3 µM); in the experiment with Saccharomyces cerevisiae it was 64 µg/mL (≈ 269 µM); with Microsporum, 16 µg/mL (≈ 67.3 µM); with Candida albicans, 32 µg/mL (≈ 135 µM).

For `COc1ccc(C(=O)Cn2cncn2)c(O)c1`, half-maximal inhibition in experiment [1] (IC50) required 222 µg/mL (≈ 952 µM). Moreover, the MIC in the experiment with Aspergillus niger stood at 32 µg/mL (≈ 137 µM); in the experiment on Saccharomyces cerevisiae, 8 µg/mL (≈ 34.3 µM); against Microsporum, 16 µg/mL (≈ 68.6 µM); with Candida albicans, 8 µg/mL (≈ 34.3 µM).

In turn, `COc1ccc(C(=O)Cn2c[n+](N)cn2)c(O)c1.[Br-]` gave an IC50 in experiment [1] of 254 µg/mL. Besides, the MIC was determined as 16 µg/mL in the experiment on Aspergillus niger, 4 µg/mL in the experiment on Saccharomyces cerevisiae, 8 µg/mL against Microsporum and 2 µg/mL against Candida albicans.

Turning to `O=C(Cn1c[n+](CC(=O)c2ccc(Cl)cc2O)cn1)c1ccc(Cl)cc1O.[Br-]`, the MIC against Aspergillus niger was determined as 64 µg/mL; against Saccharomyces cerevisiae it was 8 µg/mL; against Microsporum, 32 µg/mL; with Candida albicans, 32 µg/mL.

Take `O=C(Cn1cnnc1)c1ccc(Cl)cc1O`: the MIC in the experiment with Aspergillus niger turned out to be 32 µg/mL (≈ 135 µM); in the experiment on Saccharomyces cerevisiae it was 16 µg/mL (≈ 67.3 µM); with Microsporum, 64 µg/mL (≈ 269 µM); against Candida albicans it was 16 µg/mL (≈ 67.3 µM).

Consider `N[n+]1cnn(CC(=O)c2ccccc2O)c1.[Br-]`, for which the minimal inhibitory concentration (MIC) in the experiment on Aspergillus niger amounted to 32 µg/mL; in the experiment with Saccharomyces cerevisiae, 32 µg/mL; in the experiment with Microsporum, 32 µg/mL; in the experiment on Candida albicans, 64 µg/mL.

Regarding `O/N=C(\Cn1ccnc1)c1ccccc1O`, the MIC worked out at 64 µg/mL (≈ 295 µM) in the experiment on Aspergillus niger, 32 µg/mL (≈ 147 µM) in the experiment with Saccharomyces cerevisiae, 64 µg/mL (≈ 295 µM) against Microsporum and 32 µg/mL (≈ 147 µM) against Candida albicans.

For `O=C(Cn1ccnc1)c1ccccc1O`, the MIC with Aspergillus niger, against Saccharomyces cerevisiae, with Microsporum and in the experiment on Candida albicans was 64 µg/mL (≈ 316 µM) each time.

`O=C(Cn1c[n+](CC(=O)c2ccccc2O)cn1)c1ccccc1O.[Br-]` came in with an IC50 in experiment [1] of 47 µg/mL. For the same compound, the MIC in the experiment on Aspergillus niger came out at 32 µg/mL; in the experiment with Saccharomyces cerevisiae it was 1 µg/mL; with Microsporum, 16 µg/mL; against Candida albicans it was 16 µg/mL.

Consider `N[n+]1cnn(CC(=O)c2ccc(Cl)cc2O)c1.[Br-]`, for which inhibition in experiment [1] was half-maximal at 370 µg/mL (IC50). Also, the MIC was 32 µg/mL against Aspergillus niger, 0.25 µg/mL in the experiment on Saccharomyces cerevisiae, 16 µg/mL in the experiment on Microsporum and 4 µg/mL with Candida albicans.

For `O=C(Cn1cnnc1)c1ccccc1O`, the MIC in the experiment with Aspergillus niger is 16 µg/mL (≈ 78.7 µM); in the experiment on Saccharomyces cerevisiae, 16 µg/mL (≈ 78.7 µM); against Microsporum it was 16 µg/mL (≈ 78.7 µM); in the experiment with Candida albicans, 32 µg/mL (≈ 157 µM).

`COc1ccc(C(=O)Cn2c[n+](CC(=O)c3ccc(OC)cc3O)cn2)c(O)c1.[Br-]` returned an IC50 in experiment [1] of 98 µg/mL. Also, the MIC against Aspergillus niger was 16 µg/mL; with Saccharomyces cerevisiae, 4 µg/mL; in the experiment with Microsporum it was 16 µg/mL; against Candida albicans it was 8 µg/mL.

Take `OC(Cn1cncn1)(Cn1cncn1)c1ccc(F)cc1F` [FLUCONAZOLE]: the IC50 in experiment [1] is 387 µg/mL (≈ 1260 µM). In addition, the MIC came to 32 µg/mL (≈ 104 µM) with Aspergillus niger, 32 µg/mL (≈ 104 µM) against Saccharomyces cerevisiae, 32 µg/mL (≈ 104 µM) with Microsporum and 8 µg/mL (≈ 26.1 µM) in the experiment on Candida albicans.

`Clc1ccc(COC(Cn2ccnc2)c2ccc(Cl)cc2Cl)c(Cl)c1` (stereo not given) [MICONAZOLE]: the MIC is 2 µg/mL (≈ 4.81 µM) against Aspergillus niger, 1 µg/mL (≈ 2.4 µM) in the experiment on Saccharomyces cerevisiae, 8 µg/mL (≈ 19.2 µM) against Microsporum and 1 µg/mL (≈ 2.4 µM) in the experiment with Candida albicans.

Source of the values: ChEMBL document CHEMBL1143103, “2-Hydroxyphenacyl azoles and related azolium derivatives as antifungal agents” (Bioorg Med Chem Lett, 2008).
